Results gathered from unrelated publications.
Each line is one published result; the experiments were not run side by side.
Target: Serine/threonine-protein kinase D1 (PRKD1, Homo sapiens, UniProt Q15139)
Residues used in one study (Q15139 1-912): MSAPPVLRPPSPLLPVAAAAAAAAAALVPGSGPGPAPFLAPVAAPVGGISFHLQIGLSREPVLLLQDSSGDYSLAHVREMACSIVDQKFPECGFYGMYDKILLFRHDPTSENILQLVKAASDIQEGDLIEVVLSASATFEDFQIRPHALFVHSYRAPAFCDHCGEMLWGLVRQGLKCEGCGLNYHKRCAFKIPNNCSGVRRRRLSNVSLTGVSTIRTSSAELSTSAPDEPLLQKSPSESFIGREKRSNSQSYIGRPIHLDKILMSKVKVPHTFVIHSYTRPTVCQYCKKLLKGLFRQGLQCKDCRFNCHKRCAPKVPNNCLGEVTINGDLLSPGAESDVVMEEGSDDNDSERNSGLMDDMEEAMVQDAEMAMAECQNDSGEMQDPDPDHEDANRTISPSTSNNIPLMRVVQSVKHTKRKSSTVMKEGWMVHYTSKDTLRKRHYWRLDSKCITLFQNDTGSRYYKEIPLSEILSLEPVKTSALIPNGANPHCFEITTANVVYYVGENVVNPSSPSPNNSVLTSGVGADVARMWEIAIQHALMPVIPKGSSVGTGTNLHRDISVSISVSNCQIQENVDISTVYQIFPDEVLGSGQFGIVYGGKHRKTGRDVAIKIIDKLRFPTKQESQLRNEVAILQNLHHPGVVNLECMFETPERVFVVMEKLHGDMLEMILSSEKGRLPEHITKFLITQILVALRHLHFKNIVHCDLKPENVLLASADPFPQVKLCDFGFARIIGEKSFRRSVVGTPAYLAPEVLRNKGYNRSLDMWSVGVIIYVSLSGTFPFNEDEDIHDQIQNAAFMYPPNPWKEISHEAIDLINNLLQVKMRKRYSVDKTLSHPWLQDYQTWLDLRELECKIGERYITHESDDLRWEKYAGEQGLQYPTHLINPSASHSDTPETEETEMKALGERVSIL

SMILES | read-out | method | concentration | remaining binding
C[C@H](c1ccnc(Nc2nc3ccc(-c4cc(N(C)C)ncn4)cc3[nH]2)c1)N1CCN(C(=O)CC(F)(F)F)CC1 | cell-free assay | competition with immobilised ligand | 0.1 µM | 100%
N[C@H]1CCN(c2nccc(-c3cnn4ncccc34)n2)C1 | binding | – | 1 µM | 65%
O=C(NCCCN1CCOCC1)c1ccc(Nc2nccc(-c3cc4ccccc4s3)n2)cc1 | binding | competition with immobilised ligand | 1 µM | 47%
C[C@@]1(Cc2ccc(C#N)cc2)C(=O)N(c2cc(Cl)cc(Cl)c2)c2ncc(C(=O)NC3(c4nc(C5CCC5)no4)CC3)n21 | cell-free assay | competition with immobilised ligand | 1 µM | 86%
O=C(NCC1CCOCC1)c1n[nH]cc1NC(=O)c1c(F)cccc1F | binding | competition with immobilised ligand | 1 µM | 100%
CC1CCCN1c1nccc(-c2cnn3ncccc23)n1 (stereo not drawn) | binding | – | 1 µM | 100%
CCN1CCN(Cc2ccc(C(=O)Nc3ccc(C)c(Oc4ccc5c(c4)CC(=O)N5)c3)cc2C(F)(F)F)CC1 | binding | competition with immobilised ligand | 1 µM | 96%
CNC(=O)[C@@H]1CC[C@@H](n2c(-c3ccc4cnccc4c3)nc3ccc(C(=O)NCc4cccc(C(N)=O)c4)cc32)C1 | binding | competition with immobilised ligand | 1 µM | 100%
Nc1ncc2c(n1)-c1c([nH]c3ccc(C#CC4CC4)cc13)CCCC2 | binding | competition with immobilised ligand | 1 µM | 100%
CN(C)c1nccc(-c2cnn3ncccc23)n1 | binding | – | 1 µM | 57%
Cc1cc(NC(=O)c2cccc(S(F)(F)(F)(F)F)c2)cc(-n2ccn3nc(-c4cccnc4)cc23)c1 | cell-free assay | competition with immobilised ligand | 1 µM | 100%
c1cncc(-c2cccc(Nc3nccc(NC4CCCCC4)n3)c2)c1 | binding | competition with immobilised ligand | 10 µM | 11%
CN(C)c1ncc(F)c(-c2cnn3ncccc23)n1 | binding | – | 1 µM | 100%
O=C1NC(c2ccccn2)Sc2ccccc21 (stereo not drawn) | cell-free assay | competition with immobilised ligand | 1 µM | 100%
O=C(NCCCN1CCOCC1)c1ccc(Nc2ncc(Cl)c(-c3ccc(Cl)s3)n2)cc1 | binding | competition with immobilised ligand | 1 µM | 30%
C[C@@H]1CCN(c2nccc(-c3cnn4ncccc34)n2)C1 | binding | – | 1 µM | 100%
C=CC(=O)N1CCC(C(=O)NCC(=O)N2CCN(c3nc(-c4cnc(N)nc4C(F)F)nc(N4CCOCC4)n3)CC2)CC1 | binding | competition with immobilised ligand | 1 µM | 90%
CO[C@@H](C)c1c(Nc2ccc([C@H](N(C)C(=O)C3CCS(=O)(=O)CC3)C(F)(F)F)cc2)cnc2cc(Cl)nn12 | cell-free assay | competition with immobilised ligand | 1 µM | 100%
CN(c1nccc(-c2cnn3ncccc23)n1)C1CC1 | binding | – | 1 µM | 100%
COc1ncc2cc3ccccc3nc2c1C#N | cell-free assay | competition with immobilised ligand | 5 µM | 87%
CC(=O)c1c(NS(C)(=O)=O)c2cc(-c3ccc(Cl)cc3)c(-c3ccc(Cl)cc3Cl)nc2n(C)c1=O | cell-free assay | competition with immobilised ligand | 1 µM | 100%
